Assay outcomes (PubChem)
A selection: hits, their analogues and other compounds. The true share with any hit is near 3.4%.
GPR7 antag – blocks human GPR7 receptor signaling. P48145. GPR7-expressing cells, fluorescence antagonist assay. inhibition, % at 4.4 µM. 290,000 compounds, 1.1% hits. AID 1861; in the data active = inhibition above about 16%, passing the limit was not always enough;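 also: cells stimulated with the agonist NPW; 0% = agonist with vehicle and 100% = vehicle without agonist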
LANA-H2A inh – blocks KSHV LANA binding to histone H2A/H2B; Q9QR71; inhibition, % (concentration not given with the values); cell-free LANA-H2A/H2B peptide, fluorescence polarization; 320,000 compounds, 0.6% hits; in the data active = inhibition mostly above about 10%, no sharp cut-off; inactive = mostly below about 6.7%
TAAR1 antag – human TAAR1 antagonism; CHO RD-HGA16 TAAR1, Fluo-8 calcium fluorescence, antagonist; inhibition, % at 3 µM; 360,000 compounds, 1.5% hits;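 active = inhibition above a per-plate cutoff, the mean inhibition of test compounds on that plate plus 3 SD, cut at about 49% in these data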;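 also: 0% = DMSO plus EC80 beta-PEA response and 100% = DMSO alone without agonist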
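Test system – hTAAR1-expressing CHO RD-HGA16 cells, Gα16-coupled · Reagent – β-PEA at EC80 concentration, post-compound challenge · Compound dosing – 3 µM, single point · Timing – 140 s kinetic read after compound, 140 s after agonist · Detection – Fluo-8 intracellular calcium dye fluorescence, real-time kinetic reads · Control set – DMSO and EC80 PEA controls · Repeats – n of 1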
TRPN1 ag – agonists of zebrafish TRPN1 channel. HEK293 zebrafish TRPN1-YFP, Fluo-8 calcium fluorescence; 100% = response to 87 µM carbachol. activation, % at 3 µM. 220,000 compounds, 0.18% hits;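 active = activation above its plate's cutoff, the mean activation of test wells on that plate plus 3 SD, cut at about 19% in these data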;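 also: 0% = DMSO alone and 100% = 87 µM carbachol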
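System: zebrafish TRPN1-YFP in HEK293 cells / Dosing: 3 µM single point / Timing: dye loading 1 h at 37 °C, then 30 min room temperature / Signal: Fluo-8 calcium fluorescence, excitation 470-495 nm, emission 515-575 nm / Read-out basis: percent activation from peak over basal fluorescence ratio, control-normalized / Control set: high carbachol 87 µM, low DMSO alone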
TRPML3 agonist – activates the human TRPML3 channel; 220,000 compounds, 0.29% hits; Q8TDD5; activation, % at 3 µM; HEK293 TRPML3-YFP, Fluo-8 calcium fluorescence; 100% = the carbachol control signal; AID 1448;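 active = activation above its plate's cutoff, the mean activation of the plate's test wells plus 3 SD, cut at about 12% in these data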;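 also: 0% = DMSO only wells and 100% = carbachol wells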
Target sequence (Q8TDD5 whole entry, looked up): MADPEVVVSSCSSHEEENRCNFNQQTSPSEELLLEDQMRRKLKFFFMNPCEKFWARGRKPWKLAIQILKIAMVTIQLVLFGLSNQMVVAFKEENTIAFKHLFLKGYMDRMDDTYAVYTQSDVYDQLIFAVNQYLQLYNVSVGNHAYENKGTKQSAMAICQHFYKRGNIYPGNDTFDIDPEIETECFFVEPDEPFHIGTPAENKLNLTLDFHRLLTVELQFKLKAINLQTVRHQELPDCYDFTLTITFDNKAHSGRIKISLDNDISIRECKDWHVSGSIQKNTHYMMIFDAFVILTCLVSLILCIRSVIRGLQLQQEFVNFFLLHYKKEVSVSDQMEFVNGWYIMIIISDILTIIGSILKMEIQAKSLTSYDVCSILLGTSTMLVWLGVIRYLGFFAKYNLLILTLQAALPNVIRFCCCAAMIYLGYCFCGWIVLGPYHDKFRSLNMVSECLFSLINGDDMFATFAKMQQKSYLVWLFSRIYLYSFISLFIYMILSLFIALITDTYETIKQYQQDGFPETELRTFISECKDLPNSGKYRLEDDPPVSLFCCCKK
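Material: TRPML3-YFP stable HEK293 cells | Dosing: One concentration, 3 µM nominal, 0.3% DMSO | Timing: 125 s total fluorescence read per well | Technique: Fluo-8 calcium dye fluorescence, ex 470-495, em 515-575 nm | Measure: Percent activation from peak-to-basal fluorescence ratio, scaled between DMSO and carbachol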
TAAR1 ag – agonists of human TAAR1; AID 624467; CHO RD-HGA16 TAAR1, Fluo-8 calcium fluorescence; vehicle wells 0%, saturating PEA agonist 100%; Q96RJ0; 360,000 compounds, 0.99% hits; activation, % at 3 µM;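 active = activation above the mean activation of all test compounds in the run plus 3 SD, cut at about 38% in these data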
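Test system: RD-HGA16 (CHO) cells co-expressing Gα16 and hTAAR1 / Benchmarks: DMSO vehicle as 0%, PEA at EC100 as 100% / Repeats: no replicates (n 1) / Measure: % activation from peak over basal fluorescence ratio, DMSO-to-PEA scaled / Timing: 17-24 h plating, Fluo-8 75 min 37 °C, 30 min RT / Technique: kinetic Fluo-8 calcium fluorescence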
TAAR1 nonsel count – nonselective antagonist in TAAR1 antagonist counter-screen; shares compounds with TAAR1 antag; 2,400 compounds, 77% hits; inhibition, % at 3 µM; counterscreen cell line, calcium fluorescence, antagonist mode; in the data active = inhibition above about 22%;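 also: CHO-Ga16 host cells stimulated with ATP at an EC80 level; 0% = agonist EC80 plus vehicle and 100% = vehicle without agonist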
TAAR1 antag conf – human TAAR1 antagonism, confirmed | shares compounds with TAAR1 antag | inhibition, % at 3 µM | TAAR1-expressing cells, fluorescence antagonist read-out | 2,400 compounds, 40% hits; in the data active = inhibition above about 49%;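 also: CHO-Ga16 host cells challenged with agonist PEA near its EC80; 0% = agonist at EC80 plus vehicle and 100% = vehicle with no agonist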
Ga16 nonsel ag – nonselective Ga16 agonist in TAAR1 antagonist counter-screen. 2,400 compounds, 18% hits. activation, % at 3 µM. AID 651953. shares compounds with TAAR1 antag. Ga16-expressing cells, calcium fluorescence, agonist counterscreen; in the data active = activation above about 12%;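 also: 0% = vehicle wells and 100% = saturating stimulus response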
TAAR1 ag count – counter-screen for human TAAR1 antagonists: TAAR1 agonists | shares compounds with TAAR1 antag | hTAAR1 cell line, fluorescence activation, agonist mode | activation, % at 3 µM | 2,400 compounds, 2% hits; in the data active = activation above about 37%;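 also: CHO cells stably expressing TAAR1 with calcium dye readout; 0% = DMSO vehicle and 100% = full agonist response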
Numbers without * were called inactive; x = no result shown.

SMILES	GPR7 antag	LANA-H2A inh	TAAR1 antag	TRPN1 ag	TRPML3 agonist	TAAR1 ag	TAAR1 nonsel count	TAAR1 antag conf	Ga16 nonsel ag	TAAR1 ag count
COC(=O)C1=C(C)N(Cc2cccc(C(F)(F)F)c2)C(=NCc2ccc3c(c2)OCO3)NC1c1ccc(Cl)cc1 (centres undefined)	x	x	56*	x	x	29	37*	41	19*	52*
O=[N+]([O-])c1cc(-n2cccc2)ccc1N1CCOCC1	-12	2	60*	0	1	13	28*	40	10	11
COC(=O)[C@@H](Cc1ccccc1)NC(=O)[C@H]1O[C@@H](n2cnc3c(=O)[nH]c(N)nc32)[C@H](O)[C@@H]1O	x	x	4	x	x	1	x	x	x	x
O=C(Nc1cccc(S(=O)(=O)C(F)F)c1)c1ccc(S(=O)(=O)N2CCOCC2)cc1	-6	9	17	8	3	29	x	x	x	x
CCN=C1NC(c2cccc(Cl)c2)C(C(=O)OC)=C(C)N1Cc1ccc(C(F)(F)F)cc1 (centres undefined)	x	x	41	x	x	28	x	x	x	x
COc1cc(/C=N/n2c(C)nnc2C)cc(OC)c1OC	-13	1	-7	0	1	6	x	x	x	x
O=C(CSc1n[nH]c(-c2ccncc2)n1)Nc1ccccc1	-9	-7	2	x	x	-2	x	x	x	x
Cc1ccccc1NC(=O)Cc1nc(CSc2nnc(-c3ccc4c(c3)OCO4)o2)cs1	7	4	55*	-1	0	15	25*	37	8	5
COc1ccccc1N(C)S(=O)(=O)c1ccc(C(=O)OC(C)C(=O)NCc2ccc3c(c2)OCO3)cc1 (centres undefined)	-1	-6	56*	2	1	21	36*	56*	12*	12
CCN=c1sc(C(=O)NCCc2ccccc2)cc(=O)n1CC	-4	4	55*	3	2	26	31*	53*	11	25
CCOC(=O)c1nn(-c2ccccc2F)c(-c2ccccc2)c1C(=O)c1ccccc1	-5	3	56*	1	-1	5	10	33	9	11
COC(=O)[C@]12CCCCC=C1N(Cc1ccc3c(c1)OCO3)C(=O)[C@H](CC(=O)N1CCSCC1)C2	x	x	67*	x	x	12	26*	48	9	14
COc1ccccc1NC(=O)NC1(C(=O)N2CCN(C)CC2)CCCCC1	-12	-2	0	x	x	-1	x	x	x	x
CCOC(=O)C1=C(C(=O)OCC)C2N(Cc3ccc(Br)cc3)c3ccccc3[C@@]23C[C@@H](C(=O)OC)N(S(=O)(=O)c2ccc(F)cc2)C3=N1 (some centres undefined)	x	x	-18	x	x	1	x	x	x	x
CCN(CC)C(=O)[C@H]1C[C@@H]2[C@H](C[C@@H](c3ccccc3)[C@H]1C)N(c1ccc(F)cc1)C(=O)N2CCCOc1ccccc1	x	x	69*	x	x	4	30*	58*	5	5
CCn1c(=O)cc(OCC(=O)Nc2ccc3c(c2)OCCO3)c2ccccc21	-3	1	8	4	-1	17	x	x	x	x
CCOC(=O)c1sc(NC(=O)c2cccc(S(=O)(=O)N(CC)CC)c2)cc1C	-1	5	61*	0	1	11	47*	63*	10	6
CCN1CCN(S(=O)(=O)c2ccc(-c3cc(C)no3)s2)CC1	-2	-2	-5	x	x	0	x	x	x	x
O=C(COc1ccccc1)Nc1cccc2c1CCCC2	4	5	10	-1	0	9	x	x	x	x
Nc1ccc(C#Cc2ccc3oc4ccccc4c(=O)c3c2)cc1	x	-4	68*	x	x	10	19	23	3	4
C[C@@H](NC(=O)c1[nH]cnc1C(=O)Nc1ccccc1F)c1ccccc1	x	x	3	x	x	0	x	x	x	x
Cc1nc2c(OCc3ccc(OC(F)F)cc3)cccn2c1N(C)C(=O)CCC1CCCC1	x	x	78*	x	x	2	39*	54*	7	3
Cc1ccc(S(=O)(=O)N(C)c2ccc(NS(C)(=O)=O)cc2)cc1	8	-2	-2	-1	-1	9	x	x	x	x
COc1ccc(-n2cc(-c3ccccc3)c3c(NCCCN4CCOCC4)ncnc32)cc1	0	-5	19	2	0	7	x	x	x	x
O=C(CCC1CCCCC1)Nc1ccc(C(=O)c2ccncc2)cc1	2	2	66*	0	1	7	36*	56*	11	11
SMILES	GPR7 antag	LANA-H2A inh	TAAR1 antag	TRPN1 ag	TRPML3 agonist	TAAR1 ag	TAAR1 nonsel count	TAAR1 antag conf	Ga16 nonsel ag	TAAR1 ag count
CCOc1ccccc1NC(=O)c1cc(-c2ccccn2)nc2ccccc12	x	1	55*	x	x	26	21	46	9	7
COc1ccc(Cl)cc1C(=O)OCC(=O)Nc1sccc1C(N)=O	x	-2	57*	x	x	24	26*	50*	11	14
CCN(CC)C(=O)C1CCCN(C(=O)c2cc(COc3cccc(OC)c3)on2)C1 (centres undefined)	3	-7	-17	x	x	1	x	x	x	x
CCN(CC)S(=O)(=O)c1ccc(NC(=O)c2cc(-c3cccs3)nc3ccccc23)cc1	-8	-6	60*	-1	1	17	29*	41	8	6
O=C(Nc1cc(-c2nc3ncccc3o2)ccc1Cl)c1cccs1	-9	-1	60*	x	x	6	12	26	4	1
CCN1CCc2nc3sc(C(=O)Nc4cccnc4Cl)c(N)c3cc2C1	-10	x	-11	x	x	0	x	x	x	x
O=C(OCC(=O)N(Cc1ccccc1)Cc1ccccc1)c1ccccc1NCCO	x	1	70*	x	x	8	35*	51*	7	4
COc1ccccc1NC(=O)c1ccc(NC(=O)COC(=O)CCC2CCCC2)cc1	-9	-2	58*	-1	0	14	19	17	3	6
O=C(N[C@H](C(=O)N1CCC[C@H]1C(=O)NCCc1ccccc1Cl)C1CCCCC1)c1ccc(Cl)c(Cl)c1	x	x	-1	x	x	4	x	x	x	x
C[C@@H]1CN([C@@H](C)CO)S(=O)(=O)c2ccc(Br)cc2O[C@@H]1CN(C)C(=O)c1ccccn1	x	x	-15	x	x	0	x	x	x	x
